SMILES strings stand for the structures. Out of some 2,500 compounds screened, about 1,200 (48%) were called active.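 How the source made its calls: active means mean activation above the low control average plus 3 SD, as set in the primary screen (cut at about 12% in these data); inactive means the rest.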 So high a share suggests a set chosen from earlier hits. The list shows a part of the results.

We go through 54 compounds from PubChem BioAssay AID504383 (The Scripps Research Institute Molecular Screening Center, 2011).

The target of this test is Troponin I, cardiac muscle (Homo sapiens) + Troponin T, cardiac muscle (Homo sapiens) + Troponin C, slow skeletal and cardiac muscles (Homo sapiens) (UniProt P19429+P45379+P63316). Briefly: cardiac RTF calcium sensitivity activators, confirmation, biochemical, IANBD-TnC fluorescence, triplicate (AID 504383).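 Further: 0% = DMSO at 0.472 mM calcium and 100% = DMSO at 2.9 mM calcium.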 The note with it: IANBD-labeled cardiac RTF, Ca2+ sensitivity fluorescence; at 7.2 µM; stronger effect = higher value; scaled from EC20 to saturating calcium; tested at EC20 calcium, 0.472 mM. The essentials: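 material = labelled regulated thin filaments | probe or stimulus = Ca2+ 0.472 mM, EC20 level | dosing = single nominal compound dose of 7.2 µM | schedule = 15 min at 25 °C | signal = fluorescence intensity of labelled filaments | evaluation = fluorescence gain scaled between EC20 and EC100 calcium controls | benchmarks = low control EC20 calcium, high control EC100 calcium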
`CCOCCCNc1ccc(-c2ccccc2)nn1`: the activation was 8.24% (inactive).
Take `C#CCN1c2ccccc2Sc2cccnc21`: the activation was 13.6% (active).
With `CCOC(=O)Nc1ccc(NCc2ccc(F)cc2)nc1N`, the activation was 5.72% (inactive).
The same measure for `CC(C)(C)NC(=O)CSc1nnc(-c2ccccn2)n1-c1ccccc1`: 6.6% (inactive); for `N#Cc1ccc(CSc2nnc(-c3cnccn3)o2)cc1`: 221% (active); for `COc1ccc(-n2nnnc2SCC(=O)c2cc3ccccc3o2)cc1`: 40.8% (active).
The value for `O=C(Nc1ccccc1N1CCOCC1)C1CCN(S(=O)(=O)c2ccccc2F)CC1` was 3.08% (inactive).
The value for `COc1c(Cl)ccc(Cl)c1C(=O)NCc1ccco1` was 8.15% (inactive); that for `COc1cc(/C=C2\Oc3cc(O)ccc3C2=O)ccc1O` was -0.13% (inactive); that for `Cc1ccc(S(=O)(=O)c2cccc(S(=O)(=O)N3CCOCC3)c2)cc1S(=O)(=O)N1CCOCC1` was 20.6% (active).
Turning to `O=C1N(c2cccc(Cl)c2)C(c2ccccc2)N2CCCN12` (centres undefined), the activation was 6.5% (inactive).
Turning to `C#CCOCCOCCOCCNc1nc(N2CCN(C(=O)CCCCCCCCCCNC(=O)[C@@H](CCSC)n3cc(CCO)nn3)CC2)nc(N2CCN(C(=O)CCCCCCCCCCNC(=O)[C@H](CCSC)n3cc(CCO)nn3)CC2)n1`, the activation was 3.03% (inactive).
On to `N#C/C(=C\c1ccc(N2CCOCC2)o1)C(=O)NCCc1ccccc1`, for which the activation was 43.7% (active).
The value for `CCc1cc[n+](-c2nc([O-])sc2C=O)cc1` was 14.1% (active); that for `CN1CCCN(Cc2cccc3ccccc23)CC1` was 9.8% (inactive).
The value for `CC(C)(CO)NCC#Cc1ccccc1` was 5.16% (inactive); that for `Cc1noc(C)c1S(=O)(=O)N(C)C[C@H]1Oc2ccc(NC(=O)CCC(F)(F)F)cc2C(=O)N([C@H](C)CO)C[C@@H]1C` was 10.2% (inactive); that for `O=C(CCN1C(=O)/C(=C/c2ccccc2)SC1=S)NNC(=O)c1cccnc1` was 6.78% (inactive).
The value for `COc1ccc(Cc2n[nH]c(=O)c3ccccc23)cc1OC` was 5.9% (inactive); that for `COc1cc(/C=C2/SC(=S)N(CCC(=O)Nc3ccccc3)C2=O)cc(OC)c1OC` was 1.16% (inactive).
As to `C=CCOc1ccc(C2C(C(=O)c3cccs3)=C(O)C(=O)N2c2nnc(C)s2)cc1` (centres undefined), the activation was 15.5% (active).
Consider `COc1ccccc1NS(=O)(=O)c1cc([N+](=O)[O-])ccc1N/N=C/c1c(C)[nH]c2ccccc12`, for which the activation was 27.9% (active).
With `CCN(CC)c1ccc2cc(S(=O)(=O)c3ccc(C)cc3)c(=O)oc2c1`, the activation is 32.5% (active).
In the case of `Cc1ccc(CNC(=O)CCS(=O)(=O)c2cc3c(cc2C)NC(=O)CO3)cc1`, the activation is 3.23% (inactive).
The value for `O=C1c2c(O)cc(O)cc2O[C@@]12c1c(cc(O)c3c1O[C@H](c1ccc(O)cc1)[C@@H](O)C3)O[C@@H]2c1ccc(O)cc1` was 5.77% (inactive); that for `COC(=O)N1c2ccccc2CCc2ccccc21` was 8.65% (inactive); that for `Cc1ccc(-c2nc(NC(=O)CSc3cc(C)c4ccccc4n3)ns2)cc1` was 4.39% (inactive).
`CC(C)CN1CCC(C(=O)N2CCN(c3ccccc3F)CC2)CC1`: the activation was 4.79% (inactive).
The value for `CCCNC(=O)Cn1c(=O)/c(=C\c2ccc(-c3ccc([N+](=O)[O-])cc3)o2)s/c1=C\C(=O)C(C)(C)C` was 28.6% (active); that for `CC1CCN(c2ccc3c(c2)S(=O)(=O)c2ccccc2C3=O)CC1` was 9.57% (inactive); that for `CCN1/C(=C/c2ccc3cc(C)ccc3[n+]2CC)Sc2ccccc21` was 68.1% (active).
The value for `O=C(Cn1ncc2c3ccccc3n(Cc3cccc(Cl)c3)c2c1=O)NCC1CCCO1` (centres undefined) was 5.86% (inactive); that for `O=C(N/N=C/c1ccc([N+](=O)[O-])cc1)c1cc(-c2ccc3c(c2)OCO3)n[nH]1` was 0.5% (inactive); that for `COc1ccc2[nH]c3c(c2c1)CCNC3c1ccc([N+](=O)[O-])o1` (centres undefined) was 2.79% (inactive).
The same measure for `Cc1cc2nc3c(=O)n(CCc4ccccc4)c(=O)[nH]c3nc2cc1N`: 17.3% (active); for `CCCCc1ccc(NC(=O)c2cnccn2)cc1`: 22.1% (active).
For `Cc1cccc2cc3c(N)c(C(=O)N4CCc5ccccc54)sc3nc12`, the activation was 7.08% (inactive).
The value for `COc1cccc(CNC(=O)CN(C)S(=O)(=O)c2ccc3c(c2)c(=O)n(C)c(=O)n3C)c1` was 11.5% (inactive); that for `O=C(Oc1ccc2c(c1)O/C(=C\c1ccncc1)C2=O)c1ccccc1` was 104% (active).
`O=C(N/N=C/c1c(O)ccc2ccccc12)c1cccc(C(F)(F)F)c1`: the activation is 164% (active).
The value for `Cc1nnc(NC(=O)c2sc3nc(-c4cccs4)cc(C(F)(F)F)c3c2N)s1` was 9.99% (inactive).
Take `CC1(C)CCN2CCC(C)(C)c3c(O)ccc1c32`: the activation was 42.4% (active).
The value for `O=C1c2ccccc2C(Nc2cccnc2)N1Cc1ccccc1Cl` (centres undefined) was 54.5% (active); that for `CC(=O)c1nnn(-c2cccc(C#N)c2)c1C` was 1.86% (inactive); that for `O=C(/C=C(O)/C=C/c1ccc(O)cc1)/C=C/c1ccc(O)cc1` was 10.7% (inactive).
The value for `Nc1ccc2c3c(cccc13)-c1ccccc1-2` was 10% (inactive); that for `CC(C)c1ccc(N2C(=O)/C(=C/N(C)C)SC2=S)cc1` was 57.7% (active); that for `CCC1(C)COC(c2ccc(OC)c(OC)c2)OC1` (centres undefined) was 1.48% (inactive).
Take `O=C(C1=C(O)C(=O)N(CCN2CCOCC2)C1c1ccc([N+](=O)[O-])cc1)c1cccs1` (centres undefined): the activation is 188% (active).
Turning to `Cc1cc(C)nc(NS(=O)(=O)c2ccc(NC(=O)CSc3nc4ccccc4[nH]3)cc2)n1`, the activation was 8.08% (inactive).
The same measure for `CN(C)c1ccc(/C=C/C(=O)c2c(O)c3ccccc3oc2=O)cc1`: 12.3% (active); for `COc1ccc(Cl)cc1-c1nc(SCC(=O)NC(C)C)n[nH]1`: 8.01% (inactive).
The value for `CC(=O)NN1C(=O)/C(=C\c2ccc(O)cc2)SC1=S` was 12.5% (active); that for `CN(C)Cc1c(O)ccc2c1O/C(=C\C=C\c1ccccc1)C2=O` was 6.64% (inactive).
